# NR3A LBD binder – NR3A (human) ligand-binding domain modulation. Tm shift relative to glycine control, % at 25 µM. NR3A LBD differential scanning fluorimetry, Tm shift; 0% = protein alone, 100% = glycine-bound protein. 2.5% of 340,000 active. AID 1259313;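 active means melting temperature shift of at least 10% of the positive control shift, at one fixed dose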
# GASC-1 inh – inhibitors of human GASC-1 (JMJD2C) demethylase | Q9H3R0 | GST-JMJD2C(1-420) H3K9me3 demethylation, DELFIA europium | inhibition, % at 2.35 µM | 0.069% of 330,000 active | AID 2099;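 active means more than half of a compound's replicate wells show inhibition beyond 50%, single wells judged on their own value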;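 further: signal counts dimethyl H3K9 product captured on neutravidin plate; 0% = median of DMSO wells and 100% = 0.3 times that DMSO median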
# Target sequence (Q9H3R0 1-420 limits assumed): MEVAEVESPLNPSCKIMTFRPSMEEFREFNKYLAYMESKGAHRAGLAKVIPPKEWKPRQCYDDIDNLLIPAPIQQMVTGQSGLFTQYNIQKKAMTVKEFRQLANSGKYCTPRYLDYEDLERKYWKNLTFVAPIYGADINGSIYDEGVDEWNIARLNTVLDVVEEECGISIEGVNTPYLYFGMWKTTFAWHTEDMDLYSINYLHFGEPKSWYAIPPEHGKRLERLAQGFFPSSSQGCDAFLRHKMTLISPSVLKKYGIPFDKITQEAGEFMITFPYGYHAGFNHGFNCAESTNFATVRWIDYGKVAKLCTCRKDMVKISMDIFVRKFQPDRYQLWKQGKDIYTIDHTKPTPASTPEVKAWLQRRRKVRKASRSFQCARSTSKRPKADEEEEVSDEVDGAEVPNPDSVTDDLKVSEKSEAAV
# T cell modulator – T cell immune modulation candidate; 2C CD8+ T cell-vesicle binding, flow cytometry; hits give low values; response (vesicle binding), % at 7 µM; 0.068% of 330,000 active;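 active means response, share of CD8 T cells binding vesicles, and their 90th percentile fluorescence all below set limits, cut at about 80% in these data, passing the limit was not always enough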;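 further: values below 100% mean blocked vesicle binding to the CD8+ T cells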
#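 Benchmarks: naked versus QL9-loaded vesicles / Assay system: purified 2C TCR transgenic mouse naive CD8+ T cells / Technique: high-throughput flow cytometry with anti-B7-1 and anti-CD8 staining / Timing: Cell–vesicle co-incubation 1.5 h at 37 °C, staining 20 min on ice / Read-out: percent CD8+ FL2 mean versus row control / Probe or stimulus: QL9-loaded Drosophila micro-vesicles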
# Rtt109 Vps75 – C. albicans Rtt109 histone acetyltransferase inhibition; Q5AAJ8; purified Rtt109/Vps75, ThioGlo CoA-SH fluorescence, 4 h; inhibition, % at 34.9 µM; 0.16% of 330,000 active; AID 540336;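 active means inhibition of at least 50% in every replicate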
# Numbers without * were called inactive; i = inactive; nt = not tested or not shown. In the library only some 2.8% were active in any assay of this set; here they are far more common.
SMILES,NR3A LBD binder,GASC-1 inh,T cell modulator,Rtt109 Vps75
COc1ccc(-c2csc3ncnc(N4CCN(c5ccccc5)CC4)c23)cc1,-5,-43,202,0
O=C(Nc1ccc(-c2nc3ccccc3[nH]2)cc1)c1ccccc1NS(=O)(=O)c1ccc(F)cc1,30*,7,223,2
COc1cc(/C=C2/C(=O)N(c3cccc(Br)c3)N=C2C)cc(OC)c1O,15*,1,22,-4
C=C1C(=O)c2sccc2C(c2ccc(OC)c(OC)c2)C1COC(C)=O (stereo unspecified),-1,nt,nt,3
COc1ccccc1C(=O)Nc1cc(Cl)ccc1O,11*,3,212,6
Cc1nc(-c2ccccc2)sc1C(N)=O,19*,-214,490,-8
CCOc1ccc(-c2cnc(NCc3cccc4ccccc34)n2CCOC)cc1,-1,0,356,10
COc1ccccc1C(=O)Nc1ccccc1N1CCN(C(=O)c2ccc(Cl)cc2)CC1,-10,7,461,32
COc1cc(NC(=O)CSc2nc3[nH]ncc3c(=O)n2-c2ccc(Cl)cc2)cc(OC)c1,13*,2,415,18
COc1ccc(-c2oc3cc(OC(C)=O)cc(OC(C)=O)c3c(=O)c2OC)cc1,-18,nt,nt,-5
COc1ccccc1C1NC(=O)c2ccccc2O1 (stereo unspecified),-4,8,165,-1
O=C(CC(c1ccccc1)C1CCCCC1=O)c1ccccc1 (stereo unspecified),-1,nt,nt,9
COC(=O)c1cccc(NC(=O)c2ccc(OC)c(Cl)c2)c1,8,-1,285,-3
CC(C)c1ccc(CCNC(=O)CSC(=S)N2CCCC2)cc1,1,6,178,14
Cc1oc(CC(C)C)cc1C(=O)Nc1cccc2ccccc12,25*,4,147,-1
CC[C@]12c3[nH]c4cc(CCC(=O)N(C)C)ccc4c3CCN1C(=O)[C@@H](CC(=O)NCc1cccc(C(F)(F)F)c1)C[C@@H]2C(=O)N1CCN(C(=O)c2ccco2)CC1,-1,nt,nt,2
CCOC(=O)NC(=S)Nc1ccc(C(C)(C)C)cc1Br,18*,2,122,-1
NC(=O)c1sc2cc(C(F)(F)F)cnc2c1-c1cccs1,21*,-1,258,-3
O=C(Nc1cccc(Cl)c1)Nc1csc([N+](=O)[O-])c1,31*,-5,367,1
Cc1cccc(C(=O)OCC(=O)c2c(C)[nH]c3ccccc23)c1O,29*,-9,197,3
COCCNC(=O)CN(c1ccc(C)cc1)S(=O)(=O)c1ccccc1,-7,26,532,nt
O=C(CSc1nc(-c2ccccc2)cs1)NCCCN1CCCC1=O,0,6,183,-2
O=C(NCCc1c[nH]c2ccccc12)c1ccccc1,13*,15,173,-4
O=C(Nc1ccc(C(F)(F)F)cc1)c1cc(-c2cccnc2)nc2ccc(Br)cc12,34*,-38,385,7
Cn1nc(-c2ccccn2)nc2c(=O)n(C)c(=O)nc1-2,-2,54*,135,6
SMILES,NR3A LBD binder,GASC-1 inh,T cell modulator,Rtt109 Vps75
Cc1ccc(-n2c(N)cc(=O)nc2SCC(=O)N2CCN(c3ccccc3)CC2)cc1C,-5,-5,252,4
Cc1ccc(NC(=O)c2ccco2)cc1C,1,-1,277,-2
O=C(CSc1n[nH]c(-c2ccccc2Cl)n1)NC1CCCCC1,1,7,363,51*
CC(NS(=O)(=O)c1cccc(Cl)c1)C(=O)Nc1ccc(-c2nc3ccccc3s2)cc1 (stereo unspecified),30*,-9,203,-12
O=C(NCC1CCCO1)C(c1ccco1)N(Cc1ccc(F)cc1)C(=O)CN1C(=O)c2ccccc2S1(=O)=O (stereo unspecified),-2,-17,251,-5
Nc1[nH]n(-c2ccccc2)c(=O)c1N=Nc1ccccc1[N+](=O)[O-],21*,-4,126,-1
Fc1ccc(NC(=S)NCCc2ccc(Cl)cc2)cc1,23*,-9,120,3
